Laboratory results reported in publication PMC7881813 (The Indian Journal of Medical Research, 2020).

What was measured:
EAC-bearing mice [1] = experiment: Hepatotoxicity and kidney toxicity parameters of EAC-bearing mice; format: in vivo, mouse; conditions: treatment at IC50 dosage; for ALP / ALT / AST / Creatinine / Urea: EAC-bearing mice, mean±SD n=6
EAC cells = experiment: In vivo IC50 determination in EAC cells by trypan blue dye exclusion; conditions: Mus musculus, 24 h, read-out: IC50 (50 per cent lethality of EAC cells) in vivo
EAC-bearing mice [2] = experiment: Survivability study; format: in vivo, mouse; conditions: respective IC50 dosages, n=10
In short: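 EAC-bearing mice (1×10⁶ cells intraperitoneally), ten per group, treated beginning 24 h after inoculation. Survival days recorded. ILS% = (T−C)/C×100, with T the survival days of treated mice and C those of untreated mice. Kaplan–Meier survival analysis.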

MDA-MB-231 cells [3] = experiment: MTT assay for IC50 determination, MDA-MB-231; format: cell-based; conditions: Homo sapiens, MDA-MB-231, read-out: IC50 for MDA-MB-231
EAC-bearing mice [4] = experiment: Haematological parameters of EAC-bearing mice; format: in vivo, mouse; conditions: for Hb / Platelets / RBC / WBC: treatment at IC50 dose, mean±SD n=6; for Effect on haematological counts (in words): respective IC50 dosage
In short: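 Female Swiss albino mice (7–8 wk) inoculated intraperitoneally with 1×10⁶ EAC cells on day 0, then treated on days 1–10. After 4 h fasting, heparinised cardiac blood collected. Haemoglobin by Sahli's method; RBC, WBC and platelets on an automated haematology analyser. Mean±SD, six mice per group.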

MCF-7 cells [5] = experiment: MTT assay for IC50 determination, MCF-7; format: cell-based; conditions: Homo sapiens, MCF7, read-out: IC50 for MCF-7
[6] = system: EAC, MCF-7 and MDA-MB-231 cells; experiment: Intracellular ROS generation; format: cell-based; conditions: XD at respective IC50 (8.1, 1 and 5 μM), in vivo and in vitro, vs untreated
normal murine fibroblast = experiment: MTT cytotoxicity on normal mouse fibroblast; format: cell-based; conditions: xanthones up to highest concentration, cisplatin at 20 μM, XD at 1 and 5 μM
[7] = system: EAC, MCF-7 and MDA-MB-231 cells; experiment: TUNEL assay; format: cell-based; conditions: in vivo and in vitro models, vs control
In short: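 EAC cells recovered from the peritoneum of mice after 10 days of XD dosing, PBS-washed, smeared and fixed in 4% paraformaldehyde. MCF-7 and MDA-MB-231 cells grown on coverslips and fixed in paraformaldehyde. Fluorescein in situ cell-death (TUNEL) kit used per manufacturer; positive cells imaged by fluorescence microscopy at ×20.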

MCF-7 cells [8] = experiment: Comet assay, MCF-7 cells; format: cell-based, human; conditions: MCF-7, XD 1 μM
In short: (§1)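 Alkaline comet assay, about 10⁴ cells/slide in 1% low-melt agarose over normal agarose, capped with 0.5% low-melt agarose. Lysis overnight at 4°C (2.5 M NaCl, 100 mM Na₂-EDTA, 10 mM Tris, 1% Triton X-100, 10% DMSO, pH 10.0). Electrophoresis at pH 13.1, 30 min, 300 mA, 20 V. Tris neutralisation, ethidium bromide staining. Per cent damaged cells among 150–200 scored per slide.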

[9] = system: normal cells (fibroblast); experiment: Comet assay, normal fibroblast; format: cell-based, mouse; conditions: highest dose of 40 μM
In short: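 Mouse fibroblasts treated with XD 24 h after seeding and harvested 48 h later. Alkaline comet assay: cells in low-melt agarose layers, overnight lysis at 4°C at pH 10.0, electrophoresis at pH 13.1 for 30 min (300 mA, 20 V), neutralisation, ethidium bromide stain. Fluorescence microscopy; damaged-cell per cent and tail length from 150–200 cells per slide.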

[10] = system: EAC, MCF-7 and MDA-MB-231 cells; experiment: DNA fragmentation assay; format: cell-based; conditions: XD at respective IC50 dosage (8.1, 1 and 5 μM)
Bax:Bcl-2 = experiment: Western blot Bax:Bcl-2 ratio; format: cell-based; conditions: EAC, MCF-7 and MDA-MB-231 cells, XD-treated vs control
In short: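 Whole-cell extracts prepared from control and XD-treated EAC, MCF-7 and MDA-MB-231 cells. Bax and Bcl-2 immunoblotted and the Bax:Bcl-2 ratio calculated. EAC cells came from mice dosed on days 1–10 after intraperitoneal tumour inoculation. Repeated at least three times, mean±SD.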

normal fibroblast = experiment: Intracellular ROS generation; format: cell-based, mouse; conditions: treatment with 50 μM
MDA-MB-231 cells [11] = experiment: Comet assay, MDA-MB-231 cells; format: cell-based, human; conditions: MDA-MB-231, XD 5 μM
In short: as §1

[12] = system: EAC, MCF-7 and MDA-MB-231 cells; experiment: Cell cycle phase distribution by flow cytometry; format: cell-based; conditions: 10 days of treatment in vivo and 48 h in vitro, vs control
In short: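 EAC cells taken from mice 10 days after daily XD dosing (days 1–10 after intraperitoneal inoculation with 1×10⁶ cells), PBS-washed and haemocytometer-counted. […] Cell-cycle distribution, including SubG0, by flow cytometry. Repeated at least three times.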

normal mice = experiment: Chronic toxicity study with therapeutic dosage of XD; format: in vivo, mouse; conditions: 8 μM, oral, 40 days, data not shown
In short: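 Normal mice dosed orally with XD for 40 days; controls got 0.9% saline. After 4 h fasting, blood drawn by cardiac puncture, clotted, spun at 2000×g for 15 min, serum held at −20°C. ALT, ALP, urea and creatinine measured on an automated clinical chemistry analyser.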

[13] = system: liver cytosol of EAC-bearing mice; experiment: Antioxidative enzymes and LPO in liver cytosol of EAC-bearing mice; format: in vivo, mouse
In short: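 Liver from female Swiss albino mice bearing intraperitoneal EAC. After 15 days of treatment: GST in liver cytosol, rise in A340 with CDNB substrate, as CDNB-GSH conjugate formed per min per mg protein. GPx in post-mitochondrial fraction, fall in A340 after H₂O₂ addition, as nmol NADPH used per min per mg protein. Mean±SD, six per group.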

[14] = EAC-bearing mice, XD-treated 8.1 µM

COc1cc(O)c2c(=O)c3c(OC)c(OC)ccc3oc2c1 [XA, 1-hydroxy-3,7,8-trimethoxyxanthone] showed an ALP (EAC-bearing mice [1]) of 103±3 IU/l, an ALT (EAC-bearing mice [1]) of 91±3 IU/l and an AST (EAC-bearing mice [1]) of 350±1 IU/l. For the same compound, the Creatinine (EAC-bearing mice [1]) was 1.7 ± 0.09 mg/dL, the Urea (EAC-bearing mice [1]) was 71 ± 8 mg/dL and the IC50 (EAC cells) was 48.5 µM. The “Increase in life span of tumour-bearing mice (ILS%)” value (“Increase in life span … (ILS%)” for short) (EAC-bearing mice [2]) was 45%, the IC50 (MDA-MB-231 cells [3]) was 50 µM and the Hb (EAC-bearing mice [4]) was 7.5 ± 0.8 g/dL. For the same compound, the Platelets (EAC-bearing mice [4]) was 456±3 10^3/µl, the RBC (EAC-bearing mice [4]) was 4.15±0.4 10^6/µl and the WBC (EAC-bearing mice [4]) was 30.8±0.6 10^3/µl. It also gave an IC50 (MCF-7 cells [5]) of 30 µM.
With N.N.[Cl][Pt][Cl] [Cisplatin, reference compound] the “Increase in life span … (ILS%)” value (EAC-bearing mice [2]) was 36.36%, the “Effect on haematological counts (in words)” value (EAC-bearing mice [4]) was “lowering of RBC, Hb and platelets” and the Hb (EAC-bearing mice [4]) was 2.1 ± 0.4 g/dL. The Platelets (EAC-bearing mice [4]) was 200±2 10^3/µl, the RBC (EAC-bearing mice [4]) was 2.7±0.6 10^6/µl and the WBC (EAC-bearing mice [4]) was 35.8±0.8 10^3/µl.
COc1cc(O)c2c(=O)c3c(OC)ccc(OC)c3oc2c1 [XC, 1-hydroxy-3,5,8-trimethoxyxanthone] gave an ALP (EAC-bearing mice [1]) of 106±2 IU/l, an ALT (EAC-bearing mice [1]) of 85±5 IU/l and an AST (EAC-bearing mice [1]) of 355±9 IU/l. The Creatinine (EAC-bearing mice [1]) was 1.2 ± 0.09 mg/dL, the Urea (EAC-bearing mice [1]) was 79 ± 8 mg/dL and the IC50 (EAC cells) was 32.4 µM. For the same compound, the “Increase in life span … (ILS%)” value (EAC-bearing mice [2]) was 81%, the IC50 (MDA-MB-231 cells [3]) was 25 µM and the Hb (EAC-bearing mice [4]) was 7.9 ± 0.9 g/dL. For the same compound, the Platelets (EAC-bearing mice [4]) was 441±2 10^3/µl, the RBC (EAC-bearing mice [4]) was 5.75±0.2 10^6/µl and the WBC (EAC-bearing mice [4]) was 27.2±0.8 10^3/µl. For the same compound, the IC50 (MCF-7 cells [5]) was 8 µM.
COc1cc(O)c2c(=O)c3c(O)ccc(OC)c3oc2c1 [XB, 1,8-dihydroxy-3,5-dimethoxyxanthone] showed an ALP (EAC-bearing mice [1]) of 160±5 IU/l, an ALT (EAC-bearing mice [1]) of 93±4 IU/l and an AST (EAC-bearing mice [1]) of 335±8 IU/l. The Creatinine (EAC-bearing mice [1]) was 1.1 ± 0.09 mg/dL, the Urea (EAC-bearing mice [1]) was 67 ± 8 mg/dL and the IC50 (EAC cells) was 48.5 µM. For the same compound, the “Increase in life span … (ILS%)” value (EAC-bearing mice [2]) was 63%, the IC50 (MDA-MB-231 cells [3]) was 30 µM and the Hb (EAC-bearing mice [4]) was 7.4 ± 0.5 g/dL. The Platelets (EAC-bearing mice [4]) was 596±4 10^3/µl, the RBC (EAC-bearing mice [4]) was 4.75±0.3 10^6/µl and the WBC (EAC-bearing mice [4]) was 24.6±0.6 10^3/µl. For the same compound, the IC50 (MCF-7 cells [5]) was 25 µM.
With COc1cc(O)c2c(=O)c3c(O)ccc(O)c3oc2c1 [XD, 1,5,8-trihydroxy-3-methoxyxanthone] the ROS level [6] was “significantly (P<0.001) increased”, the “Effect on normal murine fibroblast” value (normal murine fibroblast) was “without affecting the normal cells” and the “Apoptosis by TUNEL assay” value [7] was “significant apoptosis”. It also gave an ALP (EAC-bearing mice [1]) of 57.2±2 IU/l, an ALT (EAC-bearing mice [1]) of 79±2 IU/l and an AST (EAC-bearing mice [1]) of 205±5 IU/l. The Creatinine (EAC-bearing mice [1]) was 0.7 ± 0.09 mg/dL, the Urea (EAC-bearing mice [1]) was 41 ± 8 mg/dL and the “Liver and kidney toxicity parameters in tumour-bearing mice” value (EAC-bearing mice [1]; compared to normal mice) was “almost back to normal”. The “per cent of damaged cells (comet assay)” value (MCF-7 cells [8]) was 65 per cent, the “DNA damage in normal cells (comet assay)” value [9] was “no DNA damage was seen in normal cells” and the DNA fragmentation [10] was “smearing pattern”. The “intracellular Bax:Bcl-2 ratio” value (Bax:Bcl-2) was “significant (P<0.001) augmentation”, the IC50 (EAC cells) was 8.1 µM and the “Increase in life span … (ILS%)” value (EAC-bearing mice [2]) was 140%. For the same compound, the “ROS generation in normal fibroblast” value (normal fibroblast) was “augmentation of ROS generation was not seen”, the IC50 (MDA-MB-231 cells [3]) was 5 µM and the “Effect on haematological counts (in words)” value (EAC-bearing mice [4]) was “lower WBC and platelet counts back to normal level”. For the same compound, the Hb (EAC-bearing mice [4]) was 10 ± 2 g/dL, the Platelets (EAC-bearing mice [4]) was 341±8 10^3/µl and the RBC (EAC-bearing mice [4]) was 5.05±0.5 10^6/µl. The WBC (EAC-bearing mice [4]) was 17.2±0.2 10^3/µl, the IC50 (MCF-7 cells [5]) was 1 µM and the “per cent of damaged cells (comet assay)” value (MDA-MB-231 cells [11]) was 67 per cent. The SubG0 population [12] was “significantly (P<0.001) increase”, the “Chronic toxicity (liver and kidney toxicity parameters)” value (normal mice) was “did not show any toxicity” and the CAT ([13]; Drug control group) was 0.4±0.06 units/mg. It also gave a GPx ([13]; Drug control group) of 8.28 ± 0.6 nmol/mg, a GSH ([13]; Drug control group) of 2.6 ± 0.3 nmol/mg and a GST ([13]; Drug control group) of 8 ± 0.6 nmol/mg. For the same compound, the LPO ([13]; Drug control group) was 1.6 ± 0.09 mol/mg, the SOD ([13]; Drug control group) was 17±6 units/mg and the GPx [13, 14] was 9.9 ± 2 nmol/mg. It also gave a GSH [13, 14] of 5.72 ± 1 nmol/mg, a GST [13, 14] of 15 ± 5 nmol/mg and an LPO [13, 14] of 1.8 ± 0.09 mol/mg. For the same compound, the SOD [13, 14] was 35±0.8 units/mg.
